hERG protect – hERG rescue from dofetilide block, primary screen, cell-based, CHO-hERG, FluxOR thallium flux, dofetilide IC70 | Voltage-gated inwardly rectifying potassium channel KCNH2 (Homo sapiens), Q12809 | AID 1511, 2009 | 0.51% of 310,000 active | activation (rescue from dofetilide block), less the hit threshold, % at 10 µM | dofetilide IC70 present;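 active = activation above the mean of controls blocked by dofetilide plus 5 SD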;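 also: thallium influx through hERG after potassium depolarization seen as dye fluorescence rise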
KCNK3 block – human KCNK3 channel inhibitors, primary screen, CHO cells, FluxOR thallium flux, B-score. Potassium channel subfamily K member 3 (Homo sapiens), O14649. FluxOR fluorescence; stronger effect = lower value. B-score at 10 µM. 0.84% of 340,000 active. AID 602410, 2012;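 active = B-score under library mean minus 4 SD, starting fluorescence ratio at most library mean plus 5 SD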;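 also: more negative B-score means stronger inhibition of thallium flux through KCNK3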
KCNQ1 inh – inhibitors of human KCNQ1 channel, primary screen, cell-based, thallium flux, high-throughput. B-score at 10 µM. AID 2642, 2010. 1.3% of 310,000 active. CHO-K1 KCNQ1, FluxOR thallium flux fluorescence; stronger effect = higher value;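 active = compounds whose thallium flux B-score, printed positive for inhibition, exceeds three library SD while starting fluorescence stays within three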;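 also: channel opened by potassium depolarization with thallium stimulus after 20 min compound exposure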
KCNK9 inh – KCNK9 potassium channel inhibitors, primary screen, HEK293 cells, thallium flux | Potassium channel subfamily K member 9 (Homo sapiens), Q9NPC2 | FluxOR thallium flux fluorescence; stronger effect = lower value | B-score at 10 µM | 1.2% of 310,000 active;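 active = ratio B-score over 3 SD below the library mean, with starting fluorescence within 5 SD of its mean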;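 also: negative B-score means less thallium flux so channel inhibition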
KCNQ1 pot – potentiators or activators of KCNQ1 channel, primary screen, cell-based, thallium flux, high-throughput. Potassium voltage-gated channel subfamily KQT member 1 (Homo sapiens), P51787. CHO-K1 KCNQ1, thallium flux FluxOR fluorescence; stronger effect = higher value. B-score at 10 µM. 0.35% of 310,000 active. AID 2648, 2010;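 active = fluorescence ratio B-score, a plate-corrected score, at least three library SD, with initial intensity B-score within 5 SD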
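System: Stable KCNQ1 CHO-K1 line | Incubation: 90 min dye loading and 20 min compound exposure, both at room temperature | Measure: Ratio B score | Medium: Assay buffer for compound exposure, DMSO matched across wells | Compound dosing: Single-concentration screen | Probe or stimulus: K+/Tl+ depolarizing stimulus | Measured by: Kinetic FluxOR fluorescence, 10 s baseline plus 110 s post-stimulus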
KCNQ1 block val – KCNQ1 potassium channel inhibitors, confirmation, cell-based, Tl flux, duplicate | inhibition, % at 10 µM | 93% of 1,600 active | shares compounds with KCNQ1 inh | KCNQ1 cell line, FluxOR thallium flux fluorescence;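 active = primary screen active, with duplicate mean exceeding buffer control mean plus 3 SD of buffer wells, cut at about 28% in these data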;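 also: 0% = buffer control ratio and 100% = XE991 inhibitor control ratio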
CHO KCNQ1 ctr – thallium flux effects in parental CHO cells, counter-screen for KCNQ1 inhibitor project, cell-based, Tl flux; shares compounds with KCNQ1 inh; parental CHO-K1, FluxOR thallium flux fluorescence ratio; stronger effect = lower value; zero means no signal rise above baseline; fluorescence ratio (Tl flux) at 10 µM; 21% of 1,600 active;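 active = mean of duplicate thallium-flux fluorescence ratios in parental host cells more than 5 SD below the buffer control mean, cut at about 0.38 in these data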;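 also: ratio is peak minus minimum fluorescence divided by baseline fluorescence; actives read low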
KCNQ1 APC inh – KCNQ1 channel inhibitors, confirmation, orthogonal assay, cell-based, automated electrophysiology; KCNQ1-CHO cells, automated patch clamp current; calls only at 10 µM; shares compounds with KCNQ1 inh; AID 624120, 2012; 20% of 490 active;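 active = KCNQ1 current drop exceeding 3 SD of negative control wells, seen in both duplicate runs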;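 also: steady state current during a 2 s step from -80 to +40 mV; negative values mean current inhibition and positive values mean potentiation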
KCNQ2 inh – KCNQ2 channel inhibition, selectivity assay for KCNQ1 inhibitor project, cell-based; inhibition, % at 10 µM; AID 651746, 2012; shares compounds with KCNQ1 inh; 71% of 1,600 active; KCNQ2 cells, FluxOR thallium flux fluorescence;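 active = mean percent inhibition of the KCNQ2 thallium signal more than 5 SD above the buffer-only control wells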;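 also: KCNQ2 expressed in CHO cells; 0% = buffer control wells and 100% = XE-991 inhibitor control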
KCNQ1 KCNE1 spec – KCNQ1/KCNE1 channel inhibition, selectivity assay for KCNQ1 inhibitor project, CHO-K1 cells, thallium flux, FluxOR. shares compounds with KCNQ1 inh. FluxOR thallium flux fluorescence. inhibition, % at 10 µM. 77% of 1,600 active. AID 652147, 2013;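 active = mean percent inhibition of duplicate wells above the buffer-only control mean plus 3 SD of those controls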;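 also: 0% = buffer only wells and 100% = XE-991 inhibitor control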
Target sequence (P51787 whole entry, looked up): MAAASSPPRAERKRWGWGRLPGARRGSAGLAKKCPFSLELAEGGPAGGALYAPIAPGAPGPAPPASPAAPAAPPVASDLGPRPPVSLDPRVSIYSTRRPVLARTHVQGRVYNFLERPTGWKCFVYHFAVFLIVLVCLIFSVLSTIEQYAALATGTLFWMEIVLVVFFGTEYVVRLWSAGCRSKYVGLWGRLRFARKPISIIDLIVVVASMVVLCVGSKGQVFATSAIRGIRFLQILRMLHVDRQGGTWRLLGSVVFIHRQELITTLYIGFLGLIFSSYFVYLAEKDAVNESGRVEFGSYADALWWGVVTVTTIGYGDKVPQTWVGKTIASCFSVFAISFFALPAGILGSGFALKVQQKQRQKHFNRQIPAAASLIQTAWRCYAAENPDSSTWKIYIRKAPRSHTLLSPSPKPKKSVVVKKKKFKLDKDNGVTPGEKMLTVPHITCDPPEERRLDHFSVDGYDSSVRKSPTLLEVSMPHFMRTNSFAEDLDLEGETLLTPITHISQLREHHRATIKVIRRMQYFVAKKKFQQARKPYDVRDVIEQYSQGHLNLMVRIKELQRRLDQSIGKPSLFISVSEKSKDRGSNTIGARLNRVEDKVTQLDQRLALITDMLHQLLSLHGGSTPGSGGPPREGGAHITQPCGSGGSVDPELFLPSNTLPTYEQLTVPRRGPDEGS
* marks the source's active call; other numbers are inactive results; i = inactive; x = no result shown; + = active, no number. This is a sample that favours compounds with a hit; in the whole collection about 3.1% have one here.

SMILES	hERG protect	KCNK3 block	KCNQ1 inh	KCNK9 inh	KCNQ1 pot	KCNQ1 block val	CHO KCNQ1 ctr	KCNQ2 inh	KCNQ1 KCNE1 spec	others
O=C(c1ccccc1)c1ccc2nc(N3CCN(C(=O)c4ccco4)CC3)c3nncn3c2c1	-5	i	i	i	i	x	x	x	x
Cc1ccc(S(=O)(=O)N2CCCc3cc(NC(=O)c4c(F)cccc4F)ccc32)cc1	-7	i	7*	i	i	66*	0.44	85%*	100%*
Cc1ccc(-c2csc(NC(=O)CSc3nc4ccccc4c(=O)n3CCCN(C)C)n2)cc1	-46	i	8*	i	i	118*	0.29*	101%*	154%*
Cc1cccc(-n2ncc3c2CCCC3NC(=O)C2CCOCC2)c1C (stereo not given)	-2	i	i	i	i	x	x	x	x
O=[N+]([O-])c1nc2ccccc2[nH]1	x	i	x	x	x	x	x	x	x
Cc1cc(C)c(C#N)c(N2CCN(CCOc3ccc(Cl)cc3)CC2)n1	-13	i	i	i	i	x	x	x	x
O=C(CSc1cn[nH]n1)Nc1ccccc1F	-6	i	i	i	i	x	x	x	x
O=C(c1cc(-c2cccs2)nn1-c1ccccc1)N1CCN(S(=O)(=O)c2ccccc2)CC1	-17	i	7*	i	i	60*	0.48	91%*	100%*
Cc1ccccc1SCC(=O)N/N=C/c1ccc(F)cc1	-7	i	i	i	i	x	x	x	x
CC(c1ccon1)N(C)Cc1cn(Cc2ccccc2)nc1-c1ccc2c(c1)OCO2 (stereo not given)	-14	i	6*	i	i	104*	0.43	96%*	57%*	KCNQ1 APC inh=i
O=C(Nc1ccccc1)Nc1nc(-c2ccc(F)c(F)c2)cs1	-6	i	6*	i	i	72*	0.47	84%*	82%*
c1ccc(Nc2nc(NCC3CCCO3)c3ccccc3n2)cc1 (stereo not given)	-26	-10*	12*	i	i	128*	0.4	116%*	150%*	KCNQ1 APC inh=+
COc1ccc(-c2nc(CS(=O)CC(=O)N3CCOCC3)c(C)o2)cc1OC (stereo not given)	-3	i	i	i	i	x	x	x	x
O=C(Nc1cccc(S(=O)(=O)N2CCCCC2)c1)Nc1ccc(Cl)cc1Cl	-10	i	7*	i	i	98*	0.45	97%*	70%*	KCNQ1 APC inh=i
O=C(COC(=O)c1ccccc1-n1cnnn1)c1ccc(F)cc1	-3	i	i	i	i	x	x	x	x
COCc1cc(N2CCN(c3ccccc3F)CC2)nc(-c2ccccc2)n1	-3	i	6*	i	i	51*	0.51	60%*	140%*
O=C(CSc1nc2ccccc2o1)N/N=C/c1ccc(C(=O)O)cc1	-8	i	i	i	i	x	x	x	x
COc1ccc(S(=O)(=O)N2CCN(c3c(C)cccc3C)CC2)cc1OC	-11	i	8*	i	i	99*	0.36*	110%*	92%*
COc1ccc(Cl)cc1N(C(=O)c1ccco1)C(C(=O)NC1CCCC1)c1ccco1 (stereo not given)	-4	i	i	i	i	x	x	x	x
CCn1c(C)nc2cc(C(=O)OC(C(F)(F)C(F)F)C(F)(F)C(F)F)ccc21	-22	i	9*	i	i	131*	0.4	89%*	116%*	KCNQ1 APC inh=i
Cc1sc2ncnc(SCc3ccc(C(=O)O)cc3)c2c1C	-5	i	i	i	i	x	x	x	x
Cc1cc(NC(=O)Cc2ccccc2)nc2c1c(=O)oc1ccccc12	-11	i	i	i	i	x	x	x	x
CCn1c(C)nc2cc(C(=O)NNC(=O)c3ccc(C)cc3)ccc21	x	i	x	x	x	x	x	x	x
CC(C)(C)C1CCc2onc(C(=O)O)c2C1 (stereo not given)	-13	i	i	i	i	x	x	x	x
CN(CC(=O)Nc1ccc(F)c(F)c1F)C(=O)CC1CCCCC1	x	i	x	x	x	x	x	x	x
SMILES	hERG protect	KCNK3 block	KCNQ1 inh	KCNK9 inh	KCNQ1 pot	KCNQ1 block val	CHO KCNQ1 ctr	KCNQ2 inh	KCNQ1 KCNE1 spec	others
CC(C)CNC(=O)C1CCCN(C(=O)NCc2ccccc2)C1 (stereo not given)	-1	i	i	i	i	x	x	x	x
CCSc1nnc(-c2sc3nnc(-c4ccccc4)c(-c4ccccc4)c3c2N)o1	-27	i	14*	i	i	+	0.14*	i	i
Cc1cc(S(=O)(=O)N2CCN(c3c(C)cccc3C)CC2)ccc1F	-7	i	8*	i	i	103*	0.39	81%*	136%*	KCNQ1 APC inh=i
Nc1[nH]c(=O)nc2snnc12	x	i	x	x	x	x	x	x	x
O=C(NC1CCCC1)c1cc(COc2ccc3ncccc3c2)on1	-22	i	8*	i	i	91*	0.44	i	i	KCNQ1 APC inh=+
Cc1ccc(NC(=O)CSc2nc3ccccc3c(=O)n2CCCN2CCCCC2)cc1Cl	-22	i	7*	i	i	85*	0.36*	85%*	84%*
CCN(CC)c1ccc(O)c(C=Nc2ccc(C)c(C)c2)c1	-9	i	11*	i	i	150*	0.44	110%*	166%*	KCNQ1 APC inh=i
Cc1ccc(S(=O)(=O)NC(C)C(c2cccs2)N2CCN(c3ccccc3)CC2)cc1 (stereo not given)	-5	i	7*	i	i	68*	0.45	89%*	92%*
O=C(COC(=O)c1c(F)cccc1Cl)NCC1CCCCC1	x	i	x	x	x	x	x	x	x
COC(=O)C[C@H]1c2cc(F)ccc2S(=O)(=O)N1c1ccc(N(C)C)cc1	-15	i	i	i	i	x	x	x	x

Screening results (PubChem BioAssay)
